The full list was thinned out, with hits kept by preference.
T cruzi growth-1: blocks T. cruzi growth in NIH3T3 culture; AID 624255; hit rate 5.9% among 77,000; inhibition, % at 8.34 µM; T. cruzi beta-gal in NIH3T3, GalScreen luminescence, 90 h;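 active means mean inhibition above about 93%, with at least 55% of replicates each passing it, limit read from the data, passing the limit was not always enough; inconclusive means only one of those two conditions holds; inactive means neither condition holds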
GASC1 inh: KDM4C (human) demethylase inhibition; Q9H3R0; AID 720574; GST-KDM4C 2-372, H3K9me3 peptide, LANCE TR-FRET; inhibition, % at 12.5 µM; hit rate 0.15% among 96,000;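 active means mean replicate inhibition above about 25%, with at least 55% of replicates also reaching it, limit read from the data, passing the limit was not always enough; inconclusive means only one of those two conditions met; inactive means neither condition met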
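Material: GST-tagged GASC-1 (JMJD2C) catalytic fragment, aa 2-372 / Quantity: enzyme final amount 10 nM / Medium: HEPES buffer, pH 7.5, plus ascorbate / Doses: one test concentration per compound / Incubation: 30 min reaction, 60 min detection, RT / Measured by: LANCE TR-FRET / Read-out: inhibition from TR-FRET ratio decrease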
IDH1 R132H inh: IDH1 R132H (human) inhibition; IDH1 R132H reductase, diaphorase/resazurin fluorescence, 60 min; inhibition, % at 10 µM; O75874; hit rate 0.18% among 70,000; in the data active means inhibition above about 34%; inconclusive means no clear call, values can overlap the other calls; inactive means below about 11%;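 further: 0% = DMSO and 100% = no enzyme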
Target sequence (O75874 whole entry R132H): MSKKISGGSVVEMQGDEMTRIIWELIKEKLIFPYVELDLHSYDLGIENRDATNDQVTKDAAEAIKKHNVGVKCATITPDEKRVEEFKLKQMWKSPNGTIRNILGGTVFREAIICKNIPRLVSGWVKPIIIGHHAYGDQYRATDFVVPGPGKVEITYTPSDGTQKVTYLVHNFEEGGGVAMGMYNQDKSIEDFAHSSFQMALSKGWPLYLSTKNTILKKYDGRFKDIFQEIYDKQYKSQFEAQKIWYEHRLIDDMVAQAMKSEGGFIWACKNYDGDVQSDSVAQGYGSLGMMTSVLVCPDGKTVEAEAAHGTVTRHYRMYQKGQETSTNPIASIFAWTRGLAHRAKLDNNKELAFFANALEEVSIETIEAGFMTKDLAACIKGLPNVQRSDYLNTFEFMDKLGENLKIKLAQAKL
T cruzi growth-2: Trypanosoma cruzi proliferation inhibition | shares compounds with T cruzi growth-1 | T. cruzi beta-gal in NIH3T3, GalScreen luminescence, 90 h | inhibition, % at 8.35 µM | hit rate 72% among 5,600;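 active means mean replicate inhibition above about 95% and at least 55% of replicates individually reaching it, limit read from the data; inconclusive means only one of the two criteria is met; inactive means neither criterion is met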
T cruzi growth-3: blocks T. cruzi growth in NIH3T3 host cells; shares compounds with T cruzi growth-1; T. cruzi beta-gal in NIH3T3, GalScreen luminescence, 90 h; inhibition, % at 2.09 µM; hit rate 21% among 5,600; AID 651740;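 active means mean inhibition above about 95%, with at least 55% of replicates also reaching it, limit read from the data; inconclusive means meets just one of the two conditions; inactive means meets neither condition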;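 further: plate controls were neutral control median for no effect and positive control median for full effect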
3T3 cytotox: kills mouse NIH/3T3 fibroblasts; hit rate 14% among 5,600; AID 651742; NIH/3T3 viability, CellTiter-Glo ATP luminescence, 90 h; cytotoxicity (signal decrease), % at 8.35 µM; shares compounds with T cruzi growth-1;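 active means mean signal decrease across replicates above about 35% based on untreated-well scatter, with enough replicates individually passing, limit read from the data; inconclusive means no rule stated though some were filed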;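 further: 0% = median of neutral control wells and 100% = median of positive control wells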
NIH3T3 tox 2: cytotoxicity in mouse NIH/3T3 fibroblasts; shares compounds with T cruzi growth-1; NIH/3T3 viability, CellTiter-Glo ATP luminescence, 90 h; inhibition, % at 24.9 µM; hit rate 56% among 5,600;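 active means mean loss of cell viability signal at or above a set limit, and enough replicates individually reaching it; inconclusive means meets only the mean limit or only the replicate share; inactive means meets neither condition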;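 further: 0% = median of neutral control wells and 100% = median of positive control wells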
The depositor's hits bear a star; ? = inconclusive; / = no result shown; ! = a repeat was not active.

SMILES | T cruzi growth-1 | GASC1 inh | IDH1 R132H inh | T cruzi growth-2 | T cruzi growth-3 | 3T3 cytotox | NIH3T3 tox 2
O=C(N/N=C/c1cc(I)cc(I)c1O)c1ccccn1 | / | / | 0 | / | / | / | /
Cc1ccccc1-c1cc(C(=O)NCCCn2cc(Br)cn2)c2ccccc2n1 | / | / | 0 | / | / | / | /
COc1ccc(CN(C)C[C@H]2OCCCC[C@H](C)Oc3ccc(NC(=O)Nc4ccc(OC)cc4)cc3C(=O)N([C@@H](C)CO)C[C@@H]2C)cc1 | 110* | 1 | 0 | 112* | 63 | 15 | 104*
CC(=O)N(C)C[C@H]1Oc2cc(C#CC3CCCC3)ccc2S(=O)(=O)N([C@H](C)CO)C[C@H]1C | 102* | 0 | / | 96* | 84 | -2 | 62*
CSc1ccccc1NC(=O)CN(c1cccc(Cl)c1Cl)S(C)(=O)=O | / | / | 0 | / | / | / | /
C[C@@H](NC(=O)C[C@H]1CC[C@H]2[C@@H](COC[C@H](O)CN2Cc2ccc(C(F)(F)F)cc2)O1)c1ccccc1 | 73 | 1 | / | / | / | / | /
COc1ccc(S(=O)(=O)N(C)C[C@H]2OCCCC[C@@H](C)Oc3ccc(NS(=O)(=O)c4ccc(F)cc4)cc3C(=O)N([C@@H](C)CO)C[C@@H]2C)cc1 | 104* | 1 | / | 103* | 76 | 10 | 8
Cc1ccccc1S(=O)(=O)N1[C@H](C#N)[C@@H](c2ccccc2)[C@H]1CO | 19 | 0 | / | / | / | / | /
CCc1ccc(OCC(=O)Nc2ccccc2C#N)cc1 | / | / | -1 | / | / | / | /
Cc1sc2ncn(CC(=O)Nc3cccc(C(F)(F)F)c3)c(=O)c2c1-c1ccc(Cl)cc1 | / | / | -1 | / | / | / | /
C[C@@H]1CCCCO[C@H](CN(C)C(=O)Nc2ccc(C(F)(F)F)cc2)[C@@H](C)CN([C@@H](C)CO)C(=O)c2cc(NC(=O)CCC(F)(F)F)ccc2O1 | 94 | -3 | 0 | / | / | / | /
O=C(C[C@@H]1C[C@@H]2c3cc(NC(=O)Nc4ccc(C(F)(F)F)cc4)ccc3O[C@@H]2[C@@H](CO)O1)NCc1ccc(Cl)cc1 | 112* | 2 | -1 | 109* | 24 | -21 | -1
C[C@@H]1CN([C@H](C)CO)S(=O)(=O)c2ccc(C#Cc3ccccc3F)cc2O[C@H]1CN(C)C(=O)c1ccc2c(c1)OCO2 | 125* | 2 | / | 100* | 106* | 30 | 91*
Cc1cccc(CN(C)C[C@@H]2Oc3ncc(-c4cc5ccccc5o4)cc3C(=O)N([C@H](C)CO)C[C@@H]2C)c1 | 99* | 0 | -4 | 106* | 77 | 44* | 104*
COc1ccc(S(=O)(=O)N(C)C[C@@H]2OCc3ccccc3-c3c(n(C)c4ccccc34)C(=O)N([C@@H](C)CO)C[C@@H]2C)cc1 | ? | -2 | 0 | 100* | 67 | -17 | 24*
Cc1cccc(S(=O)(=O)N2CCCCN3[C@H](CO)[C@@H](c4ccc(-c5ccccc5)cc4)[C@@H]3C2)c1 | 105* | / | / | 99* | 64 | 26 | 11
COc1ccc(NC(=O)CSC2CC(=O)N(c3ccccc3)C2=O)cc1Cl (stereo unspecified) | / | / | 0 | / | / | / | /
C[C@@H]1CN([C@@H](C)CO)S(=O)(=O)c2ccc(C#Cc3ccccc3)cc2O[C@H]1CN(C)S(=O)(=O)c1cn(C)cn1 | 72 | 3 | 0 | / | / | / | /
C[C@@H]1CN([C@@H](C)CO)C(=O)c2cc(NC(=O)Cc3ccccc3)ccc2O[C@H]1CN(C)Cc1ccc(C(F)(F)F)cc1 | ? | 0 | 3 | 101* | 65 | 17 | 60*
CC12CCCCC1(O)N(O)C(C(=O)c1ccccc1)=N2 (stereo unspecified) | / | / | 0 | / | / | / | /
COc1cccc(-c2ccc([C@@H]3[C@@H](CO)N4CCCCN(C(=O)c5ccc6c(c5)OCO6)C[C@H]34)cc2)c1 | 92 | -2 | / | / | / | / | /
CC(C)NC(=O)N1CC[C@@H]2[C@H]1c1cc(-c3ccc(F)cc3)ccc1N(C)[C@@H]2CO | 108* | 0 | / | 111* | 85 | -1 | 9
C[C@@H]1CCCCO[C@H](CN(C)C(=O)Nc2cccc3ccccc23)[C@@H](C)CN([C@@H](C)CO)C(=O)c2cc(NC(=O)c3ccccc3)ccc2O1 | ? | -1 | / | 107* | 84 | 26 | 36*
N#Cc1cccc(-c2ccc([C@H]3[C@@H](CO)N4CCCCN(C(=O)Nc5ccccc5)C[C@@H]34)cc2)c1 | 111* | -2 | / | 108* | 71 | 21 | 16
CC(C)C[C@H](NC(=O)[C@@H](O)[C@H](N)Cc1ccccc1)C(=O)O | / | / | 0 | / | / | / | /
SMILES | T cruzi growth-1 | GASC1 inh | IDH1 R132H inh | T cruzi growth-2 | T cruzi growth-3 | 3T3 cytotox | NIH3T3 tox 2
COCCNC(=O)c1ccccc1NC(=O)c1ccco1 | / | / | 0 | / | / | / | /
COC(=O)c1ccccc1NC(=O)CSc1n[nH]c(-c2ccccc2Cl)n1 | / | / | 0 | / | / | / | /
C[C@@H]1CN([C@@H](C)CO)C(=O)c2cc(NS(=O)(=O)c3cccs3)ccc2O[C@@H](C)CCCCO[C@H]1CN(C)Cc1ccc(C(F)(F)F)cc1 | 95 | 0 | / | / | / | / | /
Cc1ccc(S(=O)(=O)N(C)C[C@H]2OCCCC[C@@H](C)Oc3ccc(NC(=O)C4CCCCC4)cc3C(=O)N([C@@H](C)CO)C[C@H]2C)cc1 | 29 | -2 | / | / | / | / | /
Cc1cccc(NC(=O)CCCC(=O)O)c1C | / | / | 0 | / | / | / | /
Cc1ccccc1S(=O)(=O)N(C)C[C@@H]1OCc2ccccc2-c2c(n(C)c3ccccc23)C(=O)N([C@@H](C)CO)C[C@@H]1C | 83 | -2 | -2 | / | / | / | /
C[C@@H]1CN([C@@H](C)CO)C(=O)c2cc(C#CCc3ccccc3)cnc2O[C@@H]1CN(C)Cc1cccnc1 | 101* | 3 | 0 | 79 | -10 | -10 | -9
COc1ccccc1NC(=O)Nc1ccc2c(c1)C(=O)N(C)C[C@@H](OC)[C@H](C)CN(Cc1ccccc1Cl)[C@H](C)CO2 | 109* | 1 | 0 | 108* | 113* | 10 | 8
C[C@@H]1CCCCO[C@@H](CN(C)CC2CCCCC2)[C@H](C)CN([C@@H](C)CO)C(=O)c2cc(NC(=O)CCC(F)(F)F)ccc2O1 | ? | 1 | 0 | ? | 20 | 9 | 18
O=C(CSc1n[nH]c(-c2ccncc2)n1)Nc1cccc(Cl)c1Cl | / | / | 0 | / | / | / | /
CCc1ccc(C(Nc2cc(C)ccn2)c2ccc3ccc(C)nc3c2O)cc1 (stereo unspecified) | / | / | -1 | / | / | / | /
C[C@H]1CN([C@@H](C)CO)S(=O)(=O)c2ccc(Br)cc2O[C@@H]1CN(C)Cc1ccccc1 | 97*! | 2 | -7 | 100* | 92 | ? | 107*
CS(=O)(=O)N(CC(=O)Nc1ccc(Br)c(Cl)c1)c1ccc(F)cc1 | / | / | -1 | / | / | / | /

Assay outcomes as filed in PubChem.
